In brackets after ≈: the same amount, converted by molar mass.
Key:
[1] = Antibacterial activity against Salmonella enterica ATCC 14028; format: functional
Escherichia coli = assay: Antibacterial activity against Escherichia coli MC1061; format: functional
Procedure, shortened: (§1)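 Values were set in μM and converted to μg/mL for presentation. Amikacin, ampicillin and ofloxacin served as positive controls.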

Enterobacter cloacae = assay: Antibacterial activity against Enterobacter cloacae ATCC 13047; format: functional; details: subsp. cloacae ATCC 13047
[2] = tested on: Mycolicibacterium smegmatis; assay: Antimycobacterial activity against Mycobacterium smegmatis MC2 155; format: functional; details: str. MC2 155; procedure, shortened: as §1
[3] = Antifungal activity against fluconazole/itraconazole/voriconazole-resistant Candida albicans ATCC 10231; format: functional
[4] = Cytotoxicity against human A549 cells assessed as reduction in cell survival; format: toxicity, cell-based
Listeria monocytogenes = assay: Antibacterial activity against Listeria monocytogenes ATCC 19115; format: functional
Candida albicans = assay: Antifungal activity against Candida albicans ATCC 1003; format: functional
[5] = Antifungal activity against fluconazole/itraconazole/voriconazole-susceptible Candida albicans ATCC 2876; format: functional
[6] = Antifungal activity against fluconazole/itraconazole/voriconazole-susceptible Candida albicans ATCC 2310; format: functional
Staphylococcus aureus = assay: Antibacterial activity against methicillin-resistant Staphylococcus aureus; format: functional; procedure, shortened: as §1
[7] = Antifungal activity against fluconazole/itraconazole/voriconazole-resistant Candida albicans ATCC 64124; format: functional
Klebsiella pneumoniae = assay: Antibacterial activity against Klebsiella pneumoniae ATCC 27736; format: functional
Acinetobacter baumannii = assay: Antibacterial activity against Acinetobacter baumannii ATCC 19606; format: functional
[8] = Antifungal activity against fluconazole/itraconazole/voriconazole-resistant Candida albicans ATCC 90819; format: functional
[9] = Cytotoxicity against human BEAS2B cells assessed as reduction in cell survival; format: toxicity, cell-based; details: beas-2b
Enterococcus = assay: Antibacterial activity against vancomycin-resistant Enterococcus; format: functional; procedure, shortened: as §1
[10] = Antifungal activity against fluconazole/itraconazole/voriconazole-resistant Candida albicans ATCC 1237; format: functional
Bacillus subtilis = assay: Antibacterial activity against Bacillus subtilis 168; format: functional; details: subsp. subtilis str. 168
Pseudomonas aeruginosa = assay: Antibacterial activity against Pseudomonas aeruginosa ATCC 27853; format: functional

Compound | MIC [1] | MIC (Escherichia coli) | MIC (Enterobacter cloacae) | MIC [2] | MIC [3] | IC50 [4] | MIC (Listeria monocytogenes) | MIC (Candida albicans) | MIC [5] | MIC [6] | MIC (Staphylococcus aureus) | MIC [7] | MIC (Klebsiella pneumoniae) | MIC (Acinetobacter baumannii) | MIC [8] | IC50 [9] | MIC (Enterococcus) | MIC [10] | MIC (Bacillus subtilis) | MIC (Pseudomonas aeruginosa)
C/C(=N\NC(=N)N)c1cccc(/C(C)=N/NC(=N)N)c1.Cl.Cl | 62.5 to 250 µM | > 500 µM | > 500 µM | 15.6 µM | > 90.1 µM | 31.2 µg/mL | 250 µM | > 90.1 µM | 22.5 µM | 90.1 µM | > 500 µM | > 90.1 µM | > 500 µM | > 500 µM | > 90.1 µM | 33 µg/mL | 125 µM | 90.1 µM | 250 µM | 500 µM
NCC[C@H](O)C(=O)N[C@@H]1C[C@H](N)[C@@H](O[C@H]2O[C@H](CN)[C@@H](O)[C@H](O)[C@H]2O)[C@H](O)[C@H]1O[C@H]1O[C@H](CO)[C@@H](O)[C@H](N)[C@H]1O [AMIKACIN] | 3.9 to 7.8 µM (≈ 2.28 to 4.57 µg/mL) | 31.3 µM (≈ 18.3 µg/mL) | 62.5 µM (≈ 36.6 µg/mL) | 15.6 µM (≈ 9.14 µg/mL) |  |  | 3.9 µM (≈ 2.28 µg/mL) |  |  |  | 31.3 µM (≈ 18.3 µg/mL) |  | 31.3 µM (≈ 18.3 µg/mL) | 31.3 µM (≈ 18.3 µg/mL) |  |  | 125 µM (≈ 73.2 µg/mL) |  | 3.9 to 15.6 µM (≈ 2.28 to 9.14 µg/mL) | 62.5 µM (≈ 36.6 µg/mL)
C[C@@H]1[C@H](O)[C@@H](C)/C=C/C=C/C=C/C=C/C=C/C=C/C=C/[C@H](O[C@@H]2O[C@H](C)[C@@H](O)[C@H](N)[C@@H]2O)C[C@@H]2O[C@](O)(C[C@@H](O)C[C@@H](O)[C@H](O)CC[C@@H](O)C[C@@H](O)CC(=O)O[C@H]1C)C[C@H](O)[C@H]2C(=O)O [AMPHOTERICIN B] |  |  |  |  |  | 18.2 µg/mL (≈ 19.7 µM) |  |  |  |  |  | 2.1 to 4.2 µM (≈ 1.94 to 3.88 µg/mL) |  |  |  | 17.7 µg/mL (≈ 19.2 µM) |  |  |  | 
C/C(=N\NC(=N)N)c1ccc(-c2ccc(/C(C)=N/NC(=N)N)cc2)cc1.Cl.Cl | > 500 µM | 62.5 µM | 125 µM | > 500 µM | 4.7 to 9.2 µM | 6.3 µg/mL | > 500 µM | 18.4 µM | 4.7 µM | 9.2 µM | > 500 µM | 4.7 µM | 15.6 µM | > 500 µM | 9.2 µM | 1.7 µg/mL | > 500 µM | > 73.9 µM | > 500 µM | 2 µM
Cl.N=C(N)N/N=C/c1ccc(-c2ccc(/C=N/Nc3ccccc3Br)cc2)cc1 | > 500 µM | > 500 µM | > 500 µM | 3.9 µM | 4.1 µM | 6.7 µg/mL | 2 µM | 4.1 µM | 8.3 µM | 8.3 µM | 2 µM | 8.3 µM | > 500 µM | > 500 µM | 8.3 µM | 3.4 µg/mL | 2 µM | 8.3 µM | > 500 µM | > 500 µM
CC1COc2c(N3CCN(C)CC3)c(F)cc3c(=O)c(C(=O)O)cn1c23 (stereo not given) [OFLOXACIN] | 15.6 to 31.3 µM (≈ 5.64 to 11.3 µg/mL) | 3.9 to 7.8 µM (≈ 1.41 to 2.82 µg/mL) | ≤ 0.5 µM | 15.6 µM (≈ 5.64 µg/mL) |  |  | 1 µM (≈ 0.361 µg/mL) |  |  |  | 1 µM (≈ 0.361 µg/mL) |  | 15.6 to 31.3 µM (≈ 5.64 to 11.3 µg/mL) | ≤ 0.5 µM |  |  | 7.8 µM (≈ 2.82 µg/mL) |  | ≤ 0.5 µM | 3.9 µM (≈ 1.41 µg/mL)
Cl.N=C(N)N/N=C/c1ccc(-c2ccc(/C=N/Nc3ccc(F)cc3F)cc2)cc1 | > 500 µM | > 500 µM | > 500 µM | 2 to 3.9 µM | 2.3 µM | 4.8 µg/mL | 2 to 3.9 µM | 4.5 µM | 9.1 µM | 9.1 µM | 3.9 µM | 9.1 µM | > 500 µM | > 500 µM | 18.2 µM | 5.8 µg/mL | 3.9 µM | 9.1 µM | > 500 µM | > 500 µM
C/C(=N\NC(=N)N)c1ccc(Cc2ccc(/C(C)=N/NC(=N)N)cc2)cc1.Cl.Cl | > 500 µM | > 500 µM | > 500 µM | 2 µM | 17.8 µM | 4.3 µg/mL | 3.9 µM | 17.8 µM | 8.9 µM | 17.8 µM | 3.9 µM | 17.8 µM | > 500 µM | > 500 µM | 17.8 µM | 2.9 µg/mL | 2 µM | 17.8 µM | > 500 µM | > 500 µM
C/C(=N\NC(=N)N)c1ccc(/C(C)=N/NC(=N)N)cc1 | 250 to 500 µM (≈ 68.6 to 137 µg/mL) | > 500 µM | > 500 µM | > 500 µM | > 90.1 µM |  | 250 µM (≈ 68.6 µg/mL) | > 90.1 µM | > 90.1 µM | > 90.1 µM | > 500 µM | 90.1 µM (≈ 24.7 µg/mL) | 500 µM (≈ 137 µg/mL) | 500 µM (≈ 137 µg/mL) | > 90.1 µM |  | 125 µM (≈ 34.3 µg/mL) | > 90.1 µM | 250 µM (≈ 68.6 µg/mL) | 250 µM (≈ 68.6 µg/mL)
N=C(N)N/N=C/c1ccc(-c2ccc(/C=N/Nc3ccc(Cl)cc3Cl)cc2)cc1 | > 500 µM | > 500 µM | > 500 µM | 3.9 µM (≈ 1.66 µg/mL) | 16.8 µM (≈ 7.15 µg/mL) |  | 7.8 µM (≈ 3.32 µg/mL) | 16.8 µM (≈ 7.15 µg/mL) | 33.8 µM (≈ 14.4 µg/mL) | 16.8 µM (≈ 7.15 µg/mL) | 7.8 µM (≈ 3.32 µg/mL) | 67.8 µM (≈ 28.8 µg/mL) | > 500 µM | > 500 µM | 67.8 µM (≈ 28.8 µg/mL) |  | 7.8 µM (≈ 3.32 µg/mL) | 33.8 µM (≈ 14.4 µg/mL) | > 500 µM | > 500 µM
CC1(C)S[C@@H]2[C@H](NC(=O)[C@H](N)c3ccccc3)C(=O)N2[C@H]1C(=O)O [AMPICILLIN] | 250 µM (≈ 87.4 µg/mL) | > 250 µM | > 250 µM | > 250 µM |  |  | 250 µM (≈ 87.4 µg/mL) |  |  |  | 250 µM (≈ 87.4 µg/mL) |  | > 250 µM | > 250 µM |  |  | 250 µM (≈ 87.4 µg/mL) |  | > 250 µM | > 250 µM
C/C(=N\NC(=N)N)c1ccc(-c2ccc(/C(C)=N/Nc3ccccc3Cl)cc2)cc1 | 62.5 to 125 µM (≈ 26.2 to 52.4 µg/mL) | 500 µM (≈ 209 µg/mL) | 500 µM (≈ 209 µg/mL) | 500 µM (≈ 209 µg/mL) | 34.3 µM (≈ 14.4 µg/mL) |  | 62.5 to 125 µM (≈ 26.2 to 52.4 µg/mL) | 34.3 µM (≈ 14.4 µg/mL) | 34.3 µM (≈ 14.4 µg/mL) | 34.3 µM (≈ 14.4 µg/mL) | 125 µM (≈ 52.4 µg/mL) | 68.7 µM (≈ 28.8 µg/mL) | 62.5 to 125 µM (≈ 26.2 to 52.4 µg/mL) | 62.5 µM (≈ 26.2 µg/mL) | 34.3 µM (≈ 14.4 µg/mL) |  | 3.9 µM (≈ 1.63 µg/mL) | 34.3 µM (≈ 14.4 µg/mL) | 62.5 to 125 µM (≈ 26.2 to 52.4 µg/mL) | 500 µM (≈ 209 µg/mL)

— ChEMBL document CHEMBL3871280, “Bis(N-amidinohydrazones) and N-(amidino)-N'-aryl-bishydrazones: New classes of antibacterial/antifungal agents” (Bioorg Med Chem, 2017)
